Test [1] relates to T-cell. In words: T-cell inhibitory potency relative to the IC50 of a(Cha)AAAKTAAAAa-NH2 in MHC class II DRB1*0401. Format: functional, Homo sapiens.
The nature of test [2]: Mean relative potency is the ratio of potencies of 'Ac-(Cha)RAMASL-NH2' and compound, to inhibit MHC class II DRB1*0101. The gist of the method: (§1)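 Scintillation proximity competition assay. Test compounds competed against the radioligand, and bound counts were read by scintillation. Ac-(Cha)RAMASL-NH2 was run as standard competitor in every run. Potency is the ratio of standard IC50 to compound IC50.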

Test [3] addresses Cathepsin B (Bos taurus) (UniProt P07688). In words: Percent of original compound remaining with cathepsin B after incubation for 4 hrs was determined by HPLC.
A short description of test [4]: Mean relative potency is the ratio of potencies of 'Ac-(Cha)RAMASL-NH2' and compound, to inhibit MHC class II DRB1*0401. In short, it runs like this:
as §1

Test [5] relates to T-cell. In words: T-cell inhibitory potency relative to the IC50 of a(Cha)AAAKTAAAAa-NH2 MHC class II DRB1*0101. The class given is functional, Homo sapiens.

`CSCC[C@@H](NC(=O)[C@H]1Cc2ccccc2CN1C(=O)[C@H](CCCN=C(N)N)NC(=O)[C@H](CC1CCCCC1)NC(C)=O)C(=O)N1CCC(c2ccccc2)[C@@H]1C(=O)N[C@@H](CO)C(=O)N(C)[C@@H](CC(C)C)C(N)=O` (stereo not given in full): the T-cell inhibition is 2.7 in test [1] and 2.5 in test [5]. The Mean relative potency in test [2] is 0.49; in test [4], 0.22. Moreover, in test [3], the % remaining was 116%.

These data come from ChEMBL document CHEMBL1133693, “Peptide and peptide mimetic inhibitors of antigen presentation by HLA-DR class II MHC molecules. Design, structure-activity relationships, and X-ray crystal structures” (J Med Chem, 2000).
